From ChEMBL document CHEMBL4732105, “First orally bioavailable prodrug of proteolysis targeting chimera (PROTAC) degrades cyclin-dependent kinases 2/4/6 in vivo” (Eur J Med Chem, 2021)
Each block holds one compound with its values, some of them ahead of it. Active and inactive are the calls of the source. No cut-off for these calls is given here.

Columns and labels:
B16-F10 [1] = assay: Cytotoxicity against mouse B16F10 cells assessed as reduction in cell viability after 72 hrs by MTT assay; format: functional, cell-based; conditions: B16-F10, 72 h
Summary of the method: (§1)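 Cells exposed to compound for 72 h and viability read by MTT; IC50 from three independent experiments.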

A-375 = assay: Cytotoxicity against human A375 cells assessed as reduction in cell viability after 72 hrs by MTT assay; format: functional, cell-based; conditions: A-375, 72 h; summary of the method: as §1
CDK6/cyclin D3 = CDK6/cyclin D3 (Homo sapiens, UniProt Q00534); assay: Inhibition of CDK6/Cyclin D (unknown origin); format: protein-complex assay
[2] = target: Cyclin-dependent kinase 4/cyclin D1 (Homo sapiens, UniProt P11802); assay: Inhibition of CDK4/cyclin D1 (unknown origin); format: protein-complex assay
[3] = target: Cyclin-dependent kinase 2/cyclin E1 (Homo sapiens, UniProt P24941); assay: Inhibition of CDK2/Cyclin E (unknown origin); format: protein-complex assay
[4] = Cmax in Sprague-Dawley rat at 200 mg/kg, po; format: ADME, organism-based; set-up: route oral, dose 200 mg/kg; conditions: in vivo
Summary of the method: (§2)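 Single oral dose of 200 mg/Kg to SD rats (n = 3). Prodrug and released active degrader quantified in plasma over 0–12 h; Cmax, Tmax and AUC0-12 derived by non-compartmental model.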

[5] = Cmax in Sprague-Dawley rat at 10 mg/kg, iv; format: ADME, organism-based; set-up: route intravenous, dose 10 mg/kg; conditions: in vivo
[6] = Tmax in Sprague-Dawley rat at 200 mg/kg, po; format: ADME, organism-based; conditions: in vivo
Summary of the method: (§3)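 SD rats, n = 3, single dose of prodrug: IV by tail vein at 10 mg/Kg, or PO at 200 mg/Kg. Plasma levels of prodrug and released active degrader followed over 0–12 h. Parameters derived by a non-compartmental model.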

[7] = AUC (0 to 12 hrs) in Sprague-Dawley rat at 200 mg/kg, po; format: ADME, organism-based; set-up: time < 12 hr, route oral, dose 200 mg/kg; conditions: in vivo; summary of the method: as §2
[8] = AUC (0 to 12 hrs) in Sprague-Dawley rat at 10 mg/kg, iv; format: ADME, organism-based; set-up: time < 12 hr, route intravenous, dose 10 mg/kg; conditions: in vivo
[9] = Oral bioavailability in Sprague-Dawley rat at 200 mg/kg; format: ADME, organism-based; conditions: in vivo; summary of the method: as §3
B16-F10 [10] = assay: Antitumor activity against mouse B16F10 cells xenografted in C57BL/6J mouse assessed as supression in tumor size at 200 mg/kg, po measured after 15 days; format: functional, organism-based; conditions: time 15.0 day
Summary of the method: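 C57BL/6J mice given B16F10 cells […], then dosed orally versus vehicle. Tumor volume and body weight monitored; tumors weighed on day 15 (n = 6). Tumor tissue (n = 5) immunostained for CDK2/4/6.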

[11] = Toxicity in mouse C57BL/6J mouse xenografted with B16F10 cells assessed as effect on body weight at 200 mg/kg, po measured after 15 days; format: organism-based; conditions: in vivo, 360 h, time 15 day
Summary of the method: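 C57BL/6J mice injected […] with B16F10 cells and given compound orally. Tumor volume and body weight monitored, and tumors weighed on day 15. Mean ± SD, n = 6.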

Chain of Cyclin-dependent kinase 4/cyclin D1 (P11802 whole entry): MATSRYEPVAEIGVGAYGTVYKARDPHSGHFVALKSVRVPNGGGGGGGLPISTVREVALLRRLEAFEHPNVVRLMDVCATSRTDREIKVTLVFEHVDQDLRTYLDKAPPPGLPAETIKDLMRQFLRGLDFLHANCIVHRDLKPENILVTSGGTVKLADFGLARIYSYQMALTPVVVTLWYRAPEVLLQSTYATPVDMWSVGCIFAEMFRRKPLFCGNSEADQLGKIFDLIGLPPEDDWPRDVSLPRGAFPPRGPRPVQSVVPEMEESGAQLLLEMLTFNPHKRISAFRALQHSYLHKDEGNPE
Chain of Cyclin-dependent kinase 4/cyclin D1 (P24385 whole entry, further chain): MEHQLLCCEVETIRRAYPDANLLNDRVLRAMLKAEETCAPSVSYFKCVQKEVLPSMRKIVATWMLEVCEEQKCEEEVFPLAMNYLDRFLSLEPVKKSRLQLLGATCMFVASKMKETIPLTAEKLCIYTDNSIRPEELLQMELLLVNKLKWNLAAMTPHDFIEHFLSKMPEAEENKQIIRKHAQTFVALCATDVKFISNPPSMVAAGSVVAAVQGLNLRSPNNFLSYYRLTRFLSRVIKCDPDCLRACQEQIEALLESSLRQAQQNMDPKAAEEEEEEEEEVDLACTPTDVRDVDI
Chain of CDK6/cyclin D3 (P30281 whole entry): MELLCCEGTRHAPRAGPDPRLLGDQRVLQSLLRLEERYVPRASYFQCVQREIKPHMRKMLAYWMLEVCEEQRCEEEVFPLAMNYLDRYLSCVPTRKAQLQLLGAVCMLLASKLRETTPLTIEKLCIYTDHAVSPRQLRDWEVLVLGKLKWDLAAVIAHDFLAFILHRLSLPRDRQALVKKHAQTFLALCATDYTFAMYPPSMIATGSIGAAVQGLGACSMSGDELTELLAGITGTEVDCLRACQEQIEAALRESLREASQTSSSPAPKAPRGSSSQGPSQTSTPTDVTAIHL
Chain of CDK6/cyclin D3 (Q00534 whole entry): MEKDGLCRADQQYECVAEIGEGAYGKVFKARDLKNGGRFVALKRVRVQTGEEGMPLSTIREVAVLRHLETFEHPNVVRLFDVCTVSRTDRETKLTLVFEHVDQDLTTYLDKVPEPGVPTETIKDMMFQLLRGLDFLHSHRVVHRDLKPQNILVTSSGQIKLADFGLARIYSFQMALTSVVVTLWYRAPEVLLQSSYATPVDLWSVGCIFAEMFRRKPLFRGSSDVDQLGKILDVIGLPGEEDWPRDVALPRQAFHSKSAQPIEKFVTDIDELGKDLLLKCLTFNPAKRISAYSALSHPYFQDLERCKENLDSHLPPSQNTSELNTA

SMILES: CN(C)C(=O)c1cc2cnc(Nc3ccc(N4CCNCC4)cn3)nc2n1C1CCCC1 [RIBOCICLIB]
IC50 (B16-F10 [1]): > 10000 nM | IC50 (A-375): > 10000 nM

SMILES: Nc1cccc2c1C(=O)N(C1CCC(=O)NC1=O)C2=O (stereo not given) [POMALIDOMIDE]
IC50 (B16-F10 [1]): > 10000 nM | IC50 (A-375): > 10000 nM

IC50 (CDK6/cyclin D3): 101 nM | IC50 [2]: 112 nM | IC50 [3]: 390 nM
SMILES: COC(=O)c1ccc(Nc2ncc3cc(C(=O)N(C)C)n(C4CCCC4)c3n2)cc1

Cmax [4]: 2260 µg/mL | Cmax [5]: 111 µg/mL | Tmax [6]: 15 min | AUC [7]: 2810 µg·h/mL | AUC [8]: 95.7 µg·h/mL | bioavailability [9]: 68%
SMILES: CN(C)C(=O)c1cc2cnc(Nc3ccc(C(=O)NCCCCCCNc4cccc5c4C(=O)N(C4CCC(=O)N(COC(=O)C(C)(C)C)C4=O)C5=O)cc3)nc2n1C1CCCC1 (stereo not given)
Activity (B16-F10 [10]): Active | Activity [11]: Non-Toxic
